How the values were obtained:
Rattus norvegicus = species on record: Rattus norvegicus; test: In vitro effective concentration for [Ca2+] uptake and accumulation of [Ca2+] in neonatal rat cultured spinal sensory neurons; type: functional
Outline: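 Newborn rat DRG neurones dissociated with collagenase then 2.5 mg/mL trypsin at 37 °C, plated with 1 μg/mL NGF, 10^-4 M cytosine arabinoside for 48 h; used at 3-7 days. Cells washed in Ca-free HEPES BSS pH 7.4, then given compound plus 10 μCi/mL 45Ca2+ with 1% DMSO for 10 min at room temperature. SDS-extracted, scintillation counted. Sigmoidal fit; ≥6 replicates, ≥2 experiments; mean ± SEM.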

[1] = Acid dissociation constant was determined; type: ADME
Mus musculus = test: In vivo analgesic activity, mouse tail flick latency in antinociceptive assay; type: functional
Outline: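 Female CD-1 mice, about 20 g, fasted overnight. Drug or vehicle given s.c. into the back of the neck, 10 per group. Tail flick latency to a focused light beam measured 1 h later at 3.5 cm from the tip, 30 s cutoff. % analgesia = (drug − vehicle latency)/(30 s − vehicle latency); ED50 = dose giving 50% analgesia. Mann-Whitney U or Dunnett's test.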

Cavia porcellus = species on record: Cavia porcellus; test: In vitro contraction in guinea pig ileum equivalent to 50% capsaicin response; type: functional
Outline: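 Male Dunkin-Hartley guinea pig ileum segments in Tyrode's solution at 37 °C, gassed 95% O2/5% CO2, isometric recording, 1 h equilibration under 0.5 g tension. […] doses given at 1 h intervals with frequent washes. Contraction amplitude expressed as % of maximal capsaicin response; EC50 = concentration giving 50% of that response; mean ± SEM from at least four tissues.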

| Compound | EC50 (Rattus norvegicus) | pKa [1] | ED50 (Mus musculus) | EC50 (Cavia porcellus) |
| --- | --- | --- | --- | --- |
| CCCCCCCCC(=O)NCc1cc[n+]([O-])cc1 | > 100 µM |  |  |  |
| CCCCCCCCNC(=O)Cc1ccc(O)c(OC)c1OC | > 100 µM |  |  |  |
| CCCCCCCCNC(=O)Cc1ccc(OC)c(O)c1 | 1.82 µM |  |  |  |
| CCCCCCCCC(=O)NCc1ccnc(OC)c1 | 31.5 µM |  |  |  |
| CCCCCCCCNC(=O)Cc1ccc(O)c(NC(C)=O)c1 | > 100 µM | 9.7 |  |  |
| CCCCCCCCC(=O)NCc1ccc(O)c(O)c1O | 7.64 µM |  |  |  |
| COc1cc(CNC(=O)CCCC/C=C/C(C)C)ccc1O [CAPSAICIN] | 0.3 µM |  | 15 µmol/kg | 0.26 µM |
| CCCCCCCCNC(=O)Cc1ccc(O)c(OC)c1 | 0.3 µM | 9.9 | 9.2 µmol/kg | 0.33 µM |
| CCCCCCCCC(=O)NCc1ccc(OC)cc1 | > 100 µM |  | > 50 µmol/kg | 22.2 µM |
| CCCCCCCCNC(=O)Cc1ccc2ncccc2c1 | > 100 µM |  |  |  |
| CCCCCCCCC(=O)NCc1ccncc1 | 28 µM |  |  |  |
| CCCCCCCCC(=O)NCc1cc(=O)c(O)co1 | > 100 µM |  |  |  |
| CCCCCCCCNC(=O)Cc1ccc(O)cc1 | 6.5 µM | 10.2 | > 50 µmol/kg | 2.75 µM |
| CCCCCCCCNC(=O)Cc1ccc(O)c(OCC)c1 | 4.34 µM | 10.4 | > 50 µmol/kg | 4.96 µM |
| CCCCCCCCC(=O)NCc1ccc([N+](=O)[O-])c(OC)c1 | 7.91 µM |  |  |  |
| CCCCCCCCC(=O)NCc1cc(O)cc(OC)c1 | > 100 µM |  |  |  |
| CCCCCCCCNC(=O)Cc1ccc(O)c2c1OCCO2 | > 100 µM |  |  |  |
| CCCCCCCCC(=O)NCc1ccccc1OC | > 100 µM |  |  |  |
| CCCCCCCCC(=O)NCc1cc(OC)c(OC)c(OC)c1 | > 100 µM |  |  |  |
| CCCCCCCCNC(=O)Cc1ccc(O)c(O)c1 | 0.41 µM | 9.2 | 50 µmol/kg | 0.33 µM |
| CCCCCCCCC(=O)NCc1ccc(OC)c(OC)c1 | 6.41 µM |  | > 50 µmol/kg | 1.15 µM |

| Compound | EC50 (Rattus norvegicus) | pKa [1] | ED50 (Mus musculus) | EC50 (Cavia porcellus) |
| --- | --- | --- | --- | --- |
| CCCCCCCCNC(=O)Cc1ccc2c(c1)OCO2 | > 100 µM |  |  |  |
| CCCCCCCCC(=O)NCc1ccccc1 [NONANOIC ACID BENZYLAMIDE] | > 100 µM |  |  |  |
| CCCCCCCCC(=O)NCc1ccc(S)c(OC)c1 | > 100 µM |  |  |  |
| CCCCCCCCNC(=O)Cc1ccc(OC)c(C)c1 | > 100 µM |  |  |  |
| CCCCCCCCC(=O)NCc1ccc(N)c(OC)c1 | > 10 µM |  |  |  |
| CCCCCCCCNC(=O)Cc1cccc(OC)c1 | > 100 µM |  |  |  |
| CCCCCCCCC(=O)NCc1ccc(C(=O)O)cc1 | > 100 µM |  |  |  |
| CCCCCCCCNC(=O)Cc1ccc(O)c(Cl)c1 | 0.26 µM | 9 | > 50 µmol/kg | 0.68 µM |
| CCCCCCCCNC(=O)Cc1ccc(O)c([N+](=O)[O-])c1 | 1.04 µM | 7.7 | > 50 µmol/kg | 2.78 µM |
| CCCCCCCCC(=O)NCc1cccc(O)c1 | > 100 µM |  |  |  |
| CCCCCCCCNC(=O)Cc1cc(OC)c(O)c(OC)c1 | > 100 µM |  |  |  |
| CCCCCCCCC(=O)NCc1ccc(O)c(OC)c1 [NONIVAMIDE] | 0.55 µM |  | 5 µmol/kg | 0.4 µM |
| CCCCCCCCC(=O)NCc1cccc(OC)c1 | > 100 µM |  |  |  |
| CCCCCCCCNC(=O)Cc1ccc(O)c(C)c1 | > 100 µM | 10.6 |  |  |
| CCCCCCCCC(=O)NCc1ccc2[nH]ccc2c1 | > 100 µM |  |  |  |
| CCCCCCCCC(=O)NCc1ccc(O)cc1OC | > 100 µM |  |  |  |
| CCCCCCCCC(=O)NCc1ccc2c(c1)OCO2 | > 100 µM |  |  |  |
| CCCCCCCCNC(=O)Cc1ccc(O)c(N)c1 | > 100 µM | 10 |  |  |
| CCCCCCCCC(=O)NCc1ccc(O)c(O)c1 | 0.63 µM |  | 20 µmol/kg | 0.22 µM |
| CCCCCCCCC(=O)NCc1cccnc1 | > 100 µM |  |  |  |
| CCCCCCCCC(=O)NCc1cc(OC)c(O)cc1OC | > 100 µM |  |  |  |
